Compound activity: PubChem, Sanford-Burnham Center for Chemical Genomics
Rev-erbA mod = modulators of Rev-erb alpha DNA binding, primary screen, biochemical, FITC-DNA, fluorescence polarization, uHTS | activity, % at 10 µM | Nuclear receptor subfamily 1 group D member 1 (Homo sapiens), P20393 | Rev-erbα–FITC-DNA binding, 90 min | 370,000 compounds, 0.79% hits;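 active = activity above about 14%, limit read from the data; passing the limit was not always enough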;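 also: 0% = DMSO wells with 35 nM protein and 100% = DMSO wells with 750 nM protein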
aDG glyco up = activators of alpha-DG glycosylation, primary screen, uHTS, Pro5-aDG cells, AlphaScreen; alpha-DG glycosylation AlphaScreen (IIH6); 0% Pro5, 100% B10-LARGE cell signal; activation, % at 10 µM; 360,000 compounds, 0.22% hits; AID 624168, 2012;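 active = activation of at least 8% versus controls, or a plate z-score of at least 8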;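 also: Pro5 are CHO cells carrying HIG-tagged alpha-DG that lacks glycosylation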
CSN deneddyl inh = inhibitors of CSN-mediated cullin deneddylation, primary screen, biochemical, fluorescence polarization, uHTS; COP9 signalosome complex subunit 5 (Homo sapiens), Q92905; Purified CSN, SCF-Nedd8-OG deneddylation; inhibition, % at 12.5 µM; 360,000 compounds, 0.38% hits; AID 651999, 2013;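 active = pattern-corrected inhibition above about 35%, with an unprinted fluorescence ratio check between 0.5 and 1.5, limit read from the data, passing the limit was not always enough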;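 also: 0% = enzyme with substrate and 100% = substrate without enzyme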
Target sequence (Q92905 whole entry, looked up, one chain of several): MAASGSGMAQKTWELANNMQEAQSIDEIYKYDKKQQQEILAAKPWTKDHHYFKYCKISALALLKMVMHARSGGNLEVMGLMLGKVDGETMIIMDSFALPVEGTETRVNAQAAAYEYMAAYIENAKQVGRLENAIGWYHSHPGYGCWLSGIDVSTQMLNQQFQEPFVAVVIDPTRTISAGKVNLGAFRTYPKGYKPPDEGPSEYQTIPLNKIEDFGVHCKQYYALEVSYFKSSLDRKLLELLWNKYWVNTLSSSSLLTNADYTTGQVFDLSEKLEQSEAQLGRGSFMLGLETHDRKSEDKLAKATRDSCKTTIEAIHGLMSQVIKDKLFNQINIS
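Detection – fluorescence polarization · System – HEK293T-derived human Csn5 enzyme · Controls – substrate-only high control, full reaction low control · Timing – 90 min, room temperature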
HNF4A DNA FP = change in binding of human HNF4A to DNA, primary screen, biochemical, fluorescence polarization, FITC-DNA. Hepatocyte nuclear factor 4-alpha (Homo sapiens), P41235. 1 h. activity change, % at 10 µM. 360,000 compounds, 0.3% hits. AID 1224865, 2016; in the data active = activity change above about 30%, passing the limit was not always enough
aDG glyco conf = alpha-DG glycosylation enhancers, retest, confirmation, single concentration, Pro5-aDG cells; 600 compounds, 17% hits; IIH6 AlphaLISA; scaled to LARGE-overexpressing B10 cells as 100%; AID 651671, 2012; activation, % at 10 µM (by protocol); shares compounds with aDG glyco up;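 active = activation of at least 7% in one or more replicates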;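 also: cells exposed to compound for two days before detection; 0% = DMSO-treated Pro5 cells and 100% = DMSO-treated B10-LARGE cells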
The depositor's hits bear a star; x = no result given. This is a sample that favours compounds with a hit; in the whole collection about 1.5% have one here.

SMILES	Rev-erbA mod	aDG glyco up	CSN deneddyl inh	HNF4A DNA FP	aDG glyco conf
CN1C(=O)C[C@@](C#N)(C(=O)NCC(F)(F)F)[C@H]1c1ccccc1	4	x	x	x	x
O=C(c1cccc(F)c1)N1CCCC(c2nc(-c3cccs3)no2)C1 (stereo not drawn)	9	x	x	x	x
COc1ccc2sc(/C=C/c3ccccc3O)[n+](C)c2c1	8	11*	127	51*	1
NC1=[N+](Cc2ccccc2)C[C@H]2C(=C3CCCC[C@H]3n3c(=O)n(-c4ccccc4)c(=O)n32)N1	-6	x	x	x	x
CN1C(=O)c2ccc(N3CCCC3)cc2C1=O	2	0	3	0	x
O=C(Nc1ccccc1Cl)C1C(c2ccccc2)C1(Cl)Cl (stereo not drawn)	4	6.2*	5	-8	0
Cc1cccc(OCC(=O)NCc2ccccc2)c1	4	0	-6	0	x
c1ccc(-c2nc(N3CCOCC3)c3ccccc3n2)nc1	0	7.0*	-1	-3	3
C#Cc1cccc(NC(=O)CSc2nnc(-c3ccc(C(F)(F)F)cn3)o2)c1	-1	3.5*	3	1	0
N#Cc1cc2cc3c(cc2nc1N1CCCCC1)OCCO3	0	0	2	0	x
CCCCCOc1ccc(/C(C)=N/NC2=NCCN2)cc1	-2	1.6*	-4	1	8.6*
Cc1csc2ncnc(NCCc3ccccn3)c12	13	10*	-3	-3	2
CCN(CC)C(=O)CC[C@@H]1CC[C@]2(CCCN(Cc3cccc4ccccc34)C2)O1	0	x	x	x	x
CCC(=O)N1CCc2cc(Br)c(S(=O)(=O)N3CCC(C(=O)NCCCOC(C)C)CC3)cc21	0	x	x	x	x
CN1c2ccccc2C(C)(C)C12C=Nc1c(cc(N3CCOCC3)c3ccccc13)O2 (stereo not drawn)	2	1	16	-4	x
CC(C)n1cc(CN2CCCC(C(=O)Nc3cccc(-c4cc5ccccc5[nH]4)c3)C2)cn1 (stereo not drawn)	2	8.8*	3	2	5.3*
CCOC(=O)C1CCN(S(=O)(=O)c2ccc(-c3ccc(=O)[nH]n3)o2)CC1	6	0	-4	-2	x
N#Cc1ccccc1Cn1c(=O)n(-c2ccc(CC(=O)NCc3ccco3)cc2)c(=O)c2sccc21	1	10*	1	-1	0
COc1cc(NC(=O)CNC(=O)Cn2c(C)cc3ccccc3c2=O)cc(OC)c1OC	1	3.3*	-6	4	0
Cc1cc(=O)oc2cc(OCC(=O)NCc3ccccn3)ccc12	x	0	1	2	x
Cc1cc(-c2csc(NC(=O)c3cccc(S(=O)(=O)N(C)C)c3)n2)c(C)n1-c1ccccc1	-4	11*	12	17	1
Cc1nc2sccn2c(=O)c1S(=O)(=O)NCc1ccccc1Cl	-4	10*	10	0	1
O=C(/C=C/c1ccc(Cl)c(Cl)c1)Nc1cccnc1	-6	3.1*	4	4	-1
Nc1nc(-c2c[nH]c3ccccc23)cs1	5	9.1*	5	6	2
COc1ccc(-c2nsc3c(N4CCCCC4C)ncnc23)cc1 (stereo not drawn)	5	0	-9	-2	x
SMILES	Rev-erbA mod	aDG glyco up	CSN deneddyl inh	HNF4A DNA FP	aDG glyco conf
c1ccc(Oc2nc(-c3ccccn3)nc3ccccc23)cc1	-1	2.4*	0	6	2.8*
c1ccc(CCNc2ncnc3sccc23)nc1	-1	0	0	-2	x
COc1ccc(C(=O)Nc2nc3ccc(OC)cc3s2)cc1	11	0	4	1	x
Cc1sc2ncnc(SCC(=O)N3CCCCC3)c2c1C	-1	0	-1	-1	x
CCOC(=O)N1CCN(C(=O)c2cc(COc3ccc4ncccc4c3)on2)CC1	-5	7.8*	3	2	1
CC1CCN(S(=O)(=O)c2ccc3c(c2)c(=O)c(C(=O)NCc2ccco2)cn3C)CC1	0	0	0	3	x
c1ccc2cc(-c3cc4ccccn4c3)ccc2c1	-5	5.2*	7	7	0
O=C1SCCN1N=Cc1ccc([N+](=O)[O-])o1	2	7.2*	0	-3	3.5*
COc1cc(O)c2c(c1)OC(c1ccc(O)cc1)CC2=O (stereo not drawn)	-1	13*	1	2	2
Clc1cccc(-c2nc3c4ccccc4ccn3c2CC2CCCCC2)c1	0	11*	4	8	2
Cc1cc(C)c(NC(=O)CSc2nc3ncc(Cl)cc3[nH]2)c(C)c1	11	0	3	1	x
C=CCn1c(NS(=O)(=O)c2ccccc2)c(S(=O)(=O)c2ccc(C)cc2)c2nc3ccccc3nc21	-2	0	1	5	x
O=C(/C=C/c1ccc2c(c1)OCO2)N1CCN(c2ccc(Cl)cc2)CC1	4	15*	-6	-6	1
COC(=O)C1=C(C)NC(=S)NC1c1ccc(OC(=O)c2ccco2)cc1 (stereo not drawn)	-1	5.3*	2	-2	2
C(=N\c1nc2ccccc2n1CCN1CCCCC1)/c1ccc2c(c1)OCO2	5	7.8*	0	1	2
CCc1ccc(Nc2n[n+](-c3ccccc3)c(-c3c(Cl)cccc3Cl)s2)cc1	5	-1	2	3	x
Cc1cc(C)cc(N=Cc2[nH]c3ccc(Br)c(Cl)c3c2O)c1	8	5.9*	-11	27	-1
O=C(OC12CCCN(C1)/C(=C/c1ccc(Cl)cc1)C2)c1ccno1 (stereo not drawn)	-2	x	x	x	x
Cc1cccc(C)c1NC(=O)Cn1c(=O)c2cccn2c2ccccc21	-1	0	3	-2	x
CCOc1cccc(-c2cc(N3CCN(CCO)CC3)n3nccc3n2)c1	0	6.0*	4	6	-1
COc1ccc(Cc2nc(-c3ccc(NC(=O)c4cccnc4)cc3)no2)cc1	-2	7.5*	0	2	6.7*
CN(/N=C/c1cc([N+](=O)[O-])ccc1O)c1ccccc1	0	0	-4	4	x
Fc1ccc(-c2nc3c4ccccc4ccn3c2Cc2cccc(Cl)c2)cc1	-1	0	1	10	x
CN(CC(=O)Nc1ccccc1C(=O)NC1CC1)Cc1ccco1	-4	4.2*	-4	5	-1
